Assay results published in ChEMBL document CHEMBL1158117, “Decaspirones A-E, bioactive spirodioxynaphthalenes from the freshwater aquatic fungus Decaisnella thyridioides” (2006).
In brackets after ≈: the same amount, converted by molar mass. Activity calls are given as the source filed them. No cut-off for these calls is given here.

Legend:
Assay type in all cases: functional
Bacillus subtilis = experiment: Antibacterial activity against Bacillus subtilis ATCC 6051 at 50 ug/disk; settings: read-out: IZ
How it was run: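 Standard paper-disk agar diffusion test at 50 µg per disk; activity read as the diameter of the inhibition zone in mm.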

Staphylococcus aureus = experiment: Antibacterial activity against Staphylococcus aureus ATCC 29213 at 100 ug/disk; settings: for zone of inhibition at 100 µg/disc: read-out: IZ
Candida albicans = experiment: Antimicrobial activity against Candida albicans ATCC 14053 at 100 ug/disk; settings: for zone of inhibition at 100 µg/disc: read-out: IZ
Fusarium verticillioides [1] = experiment: Antifungal activity against Fusarium verticillioides NRRL 25457 after 48 hrs; settings: NRRL 25457, 48 h
How it was run: (§1)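 Broth microdilution in 96-well plates at 1, 3, 5, 10 and 25 µg/mL, with eight replicate wells per level. Compound in MeOH was dried in the well, redissolved in 10 µL MeOH, then 200 µL potato dextrose broth with about 8000 conidia was added (about 4 × 10^4/mL). For A. flavus, conidia came from 14-day PDA cultures at 25 °C and were filtered through cheesecloth. Plates were incubated 48 h at 25 °C and read on a plate reader every 8-16 h against MeOH-only controls. MIC is the lowest level with no growth. Nystatin was the positive control. F. verticillioides was run analogously.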

Fusarium verticillioides [2] = experiment: Antifungal activity against Fusarium verticillioides NRRL 25457 at 200 ug/disk; settings: read-out: IZ
How it was run: (§2)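 Agar disk diffusion at 200 µg/disk against each fungal strain, scored as the inhibition zone diameter in mm.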

Aspergillus flavus [3] = experiment: Antifungal activity against Aspergillus flavus NRRL 6541 at 200 ug/disk; settings: read-out: IZ; how it was run: as §2
Aspergillus flavus [4] = experiment: Antifungal activity against Aspergillus flavus NRRL 6541 after 48 hrs; settings: NRRL 6541, 48 h; how it was run: as §1
Aspergillus flavus [5] = experiment: Antifungal activity against Aspergillus flavus NRRL 6541 at >25 ug/mL after 48 hrs relative to control; settings: in the assay text read “25 ug/mL” for “>25 ug/mL”; how it was run: as §1

SMILES | zone of inhibition at 50 µg/disc (Bacillus subtilis) [mm] | Activity (Staphylococcus aureus) | zone of inhibition at 100 µg/disc (Candida albicans) [mm] | Activity (Candida albicans) | zone of inhibition at 100 µg/disc (Staphylococcus aureus) [mm] | MIC (Fusarium verticillioides [1]) [µg/mL] | zone of inhibition at 200 µg/disc (Fusarium verticillioides [2]) [mm] | zone of inhibition at 200 µg/disc (Aspergillus flavus [3]) [mm] | MIC (Aspergillus flavus [4]) [µg/mL] | Activity (Aspergillus flavus [5]) [%]
CC(=O)O[C@H]1C=C[C@@H](O)[C@@H]2[C@@H]1C(=O)C=CC21Oc2cccc3cccc(c23)O1 [DECASPIRONE E] | 30 | inactive | 17 | – | – | – | – | – | – | –
CC(=O)O[C@H]1C=C[C@@H](O)[C@@H]2[C@@H]1[C@@H](O)C=CC21Oc2cccc3cccc(c23)O1 [DECASPIRONE B] | 19 | inactive | – | inactive | – | – | – | – | – | –
CC(=O)O[C@@H]1C=C[C@H](O)[C@H]2C(=O)C=CC3(Oc4cccc5cccc(c45)O3)[C@@H]21 [DECASPIRONE D] | 30 | – | 13 | – | 30 | – | – | – | – | –
O=C1C=CC2(Oc3cccc4cccc(c34)O2)[C@H]2[C@H]1[C@@H](O)C=C[C@H]2O [DECASPIRONE A] | 39 | – | 30 | – | 41 | 5 (≈ 14.9 µM) | 20 | 20 | 10 (≈ 29.7 µM) | –
O=C1C=CC2(Oc3cccc4cccc(c34)O2)[C@H]2[C@H]1[C@@H](O)CC[C@H]2O [DECASPIRONE C] | 34 | – | – | inactive | 28 | 25 (≈ 73.9 µM) | 26 | 15 | > 25 | 27
